Results from ChEMBL document CHEMBL3769305, “Glucose-functionalized amino-OPEs as biocompatible photosensitizers in PDT” (Eur J Med Chem, 2016).
The source made the active and inactive calls. The calls are words filed in the database; no cut-off is given here.

What was measured:
HeLa [1] = assay: Phototoxicity against human HeLa cells assessed as cell lethality at 3 to 250 uM incubated for 6 hrs followed by UV irradiation at 2 J/cm'2 measured after 24 hrs by MTT assay; assay type: functional
How it was run: (§1)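 Cultures at 60–70% confluence were loaded with the photosensitizer for 6 h in medium with 1% FBS and <0.5% DMSO. Medium was then replaced and cells were irradiated with UVA (300–400 nm, 15.9 W/m² at 10 cm), then washed and kept in complete medium for 24 h. Survival was read by MTT (50 µg/mL, 4 h, 542 nm) as % of untreated control OD.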

HeLa [2] = assay: Induction of cell morphological changes in human HeLa cells assessed as deep deformation of cell membrane at LD90 after 24 hrs by Hoechst 33258 staining-based phase contrast microscopy in presence of 1 to 2 J/Cm'2 UVA light; assay type: functional
HEp-2 [3] = assay: Induction of cell morphological changes in human Hep2 cells assessed as deep deformation of cell membrane at LD90 after 24 hrs by Hoechst 33258 staining-based phase contrast microscopy in presence of 1 to 2 J/Cm'2 UVA light; assay type: functional
HaCaT [4] = assay: Drug uptake in human HaCaT cells at 1 uM after 6 hrs by fluorescence microscopy; assay type: ADME, cell-based
How it was run: (§2)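 Cells on glass coverslips at 60–70% confluence were exposed to 1×10^-6 M compound in medium with 1% FBS (DMSO <0.5%) for 6 h at 37 °C. After two PBS washes they were imaged live under UV excitation (365 nm), with blue excitation (460–490 nm) also used. Untreated cells served as autofluorescence controls.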

HEp-2 [5] = assay: Induction of morphological changes in human Hep2 cells assessed as nuclear retraction at LD50 after 24 hrs by Hoechst 33258 staining-based fluorescence microscopy in presence of UVA light; assay type: functional, cell-based
[6] = Phototoxicity against human Hep2 cells assessed as cell lethality at 3 to 250 uM incubated for 6 hrs followed by UV irradiation at 0.5 J/cm'2 measured after 24 hrs by MTT assay; assay type: functional, HEp-2; how it was run: as §1
HaCaT [7] = assay: Induction of apoptotic morphological changes in human HaCaT cells at LD50 after 24 hrs by Hoechst 33258 staining-based fluorescence microscopy in presence of UVA light; assay type: cell-based
HaCaT [8] = assay: Phototoxicity against human HaCaT cells assessed as cell lethality at 3 to 250 uM incubated for 6 hrs followed by UV irradiation at 1 J/cm'2 measured after 24 hrs by MTT assay; assay type: cell-based; how it was run: as §1
HeLa [9] = assay: Increase in mitotic nuclei level in human HeLa cells at LD50 after 24 hrs by Hoechst 33258 staining-based fluorescence microscopy in presence of UVA light; assay type: functional, cell-based
HeLa [10] = assay: Induction of microtubule disruption in human HeLa cells assessed as increase in altered metaphase at LD50 after 24 hrs by immunofluorescence assay in presence of UVA light; assay type: cell-based
HeLa [11] = assay: Induction of cell morphological changes in human HeLa cells assessed as cytoplasmic retraction at 3 to 5 uM after 24 hrs by Hoechst 33258 staining-based phase contrast microscopy in presence of UVA light; assay type: functional
HaCaT [12] = assay: Phototoxicity against human HaCaT cells assessed as cell lethality at 3 to 250 uM incubated for 6 hrs followed by UV irradiation at 0.5 J/cm'2 measured after 24 hrs by MTT assay; assay type: cell-based; how it was run: as §1
[13] = Phototoxicity against human HaCaT cells incubated for 6 hrs followed by UV irradiation at 0.25 J/cm'2 measured after 24 hrs by MTT assay; assay type: cell-based; conditions: read-out: LD50; how it was run: as §1
HEp-2 [14] = assay: Increase in mitotic nuclei level in human Hep2 cells at LD50 after 24 hrs by Hoechst 33258 staining-based fluorescence microscopy in presence of UVA light; assay type: functional, cell-based
HeLa [15] = assay: Drug uptake in human HeLa cells at 1 uM after 6 hrs by fluorescence microscopy; assay type: ADME, cell-based; how it was run: as §2
[16] = Drug uptake in human Hep2 cells at 1 uM after 6 hrs by fluorescence microscopy; assay type: ADME, cell-based; conditions: hep-2, 6 h; how it was run: as §2
HEp-2 [17] = assay: Induction of cell morphological changes in human Hep2 cells assessed as cytoplasmic vacuolization at 3 to 5 uM after 24 hrs by Hoechst 33258 staining-based phase contrast microscopy in presence of UVA light; assay type: functional
[18] = Dark toxicity against human HeLa cells assessed as cell survival at 10 uM incubated for 6 hrs measured after 24 hrs by MTT assay; assay type: cell-based; conditions: read-out: Survival
How it was run: (§3)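 Cells (HaCaT and HeLa in DMEM, HEp-2 in RPMI, each with 10% FBS, at 37 °C and 5% CO2) were treated at 60–70% confluence. The compound was added from a 10^-3 M DMSO stock in medium with 1% FBS (final DMSO <0.5%) at 3·10^-6 to 2.5·10^-5 M and kept in the dark (6 h per table footnote, 18 h per methods). After 24 h, MTT at 50 µg/mL for 4 h, read at 542 nm as % of control OD.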

[19] = Dark toxicity against human HaCaT cells assessed as cell survival at 10 uM incubated for 6 hrs measured after 24 hrs by MTT assay; assay type: cell-based; conditions: read-out: Survival; how it was run: as §3
HEp-2 [20] = assay: Induction of apoptosis in human Hep2 cells at LD50 after 24 hrs by acridine orange/ethidium bromide staining-based assay in presence of 0.25 to 0.5 J/cm'2 UVA light; assay type: functional, cell-based
HeLa [21] = assay: Induction of morphological changes in human HeLa cells assessed as nuclear retraction at LD50 after 24 hrs by Hoechst 33258 staining-based fluorescence microscopy in presence of UVA light; assay type: functional, cell-based
HaCaT [22] = assay: Induction of cell morphological changes in human HaCaT cells assessed as deep deformation of cell membrane at LD90 after 24 hrs by Hoechst 33258 staining-based phase contrast microscopy in presence of 1 to 2 J/Cm'2 UVA light
HeLa [23] = assay: Induction of cell morphological changes in human HeLa cells assessed as cell detachment from substrate at 3 to 5 uM after 24 hrs by Hoechst 33258 staining-based phase contrast microscopy in presence of UVA light; assay type: functional
HeLa [24] = assay: Induction of necrosis in human HeLa cells at LD50 after 24 hrs by acridine orange/ethidium bromide staining-based assay in presence of 0.25 to 0.5 J/cm'2 UVA light; assay type: functional, cell-based
HeLa [25] = assay: Phototoxicity against human HeLa cells assessed as appearance of rounded cells at LD50 after 24 hrs by acridine orange/ethidium bromide staining-based assay in presence of 0.25 to 0.5 J/cm'2 UVA light; assay type: functional, cell-based
How it was run: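 Cells (HaCaT, HeLa in DMEM; HEp-2 in RPMI; 10% FBS) at 60–70% confluence were incubated 6 h with 3·10^-6 M photosensitizer (DMSO stock diluted in medium with 1% FBS, final DMSO <0.5%). Medium was replaced and cells were given 0.25 J/cm² UVA (300–400 nm). 24 h later, cells were stained live with 50 µg/ml AO plus 50 µg/ml EtBr in PBS. Within 15 min, 200 cells per condition were scored as living, rounded, apoptotic or necrotic.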

HeLa [26] = assay: Phototoxicity against human HeLa cells assessed as cell lethality at 3 to 250 uM incubated for 6 hrs followed by UV irradiation at 0.5 J/cm'2 measured after 24 hrs by MTT assay; assay type: functional; how it was run: as §1

COc1cc(C#Cc2ccc(C#Cc3cc(OC)c(C#CCO[C@@H]4O[C@H](CO)[C@@H](O)[C@H](O)[C@H]4O)cc3OC)c(N(C)C)c2)c(OC)cc1C#CCO[C@@H]1O[C@H](CO)[C@@H](O)[C@H](O)[C@H]1O
mortality (HeLa [1]): >50%
Activity (HeLa [2]): Active
Activity (HEp-2 [3]): Active
Drug uptake (HaCaT [4]): Active
Activity (HEp-2 [5]): Active
mortality [6]: >50%
Activity (HaCaT [7]): Toxic
mortality (HaCaT [8]): > 50%
Activity (HeLa [9]): Active
Activity (HeLa [10]): Active
Activity (HeLa [11]): Active
mortality (HaCaT [12]): > 50%
CC50 at 24 h [13]: 3000 nM
Activity (HEp-2 [14]): Active
Drug uptake (HeLa [15]): Active
Drug uptake [16]: Active
Activity (HEp-2 [17]): Active
viability at 6 h, 10 µM [18]: 82.2%
viability at 6 h, 10 µM [19]: 71.5%
Activity (HEp-2 [20]): Active
Activity (HeLa [21]): Active
Activity (HaCaT [22]): Toxic
Activity (HeLa [23]): Active
Activity (HeLa [24]): Active
Activity (HeLa [25]): Active
mortality (HeLa [26]): >50%

COc1cc(C#Cc2ccc(C#CCO[C@@H]3O[C@H](CO)[C@@H](O)[C@H](O)[C@H]3O)cc2N(C)C)c(OC)cc1C#Cc1ccc(C#CCO[C@@H]2O[C@H](CO)[C@@H](O)[C@H](O)[C@H]2O)cc1N(C)C
mortality (HeLa [1]): >50%
Activity (HeLa [2]): Active
Activity (HEp-2 [3]): Active
Drug uptake (HaCaT [4]): Active
Activity (HEp-2 [5]): Active
mortality [6]: >50%
Activity (HaCaT [7]): Toxic
mortality (HaCaT [8]): > 50%
Activity (HeLa [9]): Active
Activity (HeLa [10]): Active
Activity (HeLa [11]): Active
mortality (HaCaT [12]): > 50%
CC50 at 24 h [13]: 3000 nM
Activity (HEp-2 [14]): Active
Drug uptake (HeLa [15]): Active
Drug uptake [16]: Active
Activity (HEp-2 [17]): Active
viability at 6 h, 10 µM [18]: 76.9%
viability at 6 h, 10 µM [19]: 70.2%
Activity (HEp-2 [20]): Active
Activity (HeLa [21]): Active
Activity (HaCaT [22]): Toxic
Activity (HeLa [23]): Active
Activity (HeLa [24]): Active
Activity (HeLa [25]): Active
mortality (HeLa [26]): >50%
